{"source": "paper PMC7217345", "about": "(Annals of Oncology, 2020)", "key": {"[1]": {"system": "metastatic prostate cancer patients", "details": "overall population; marked benefit for PTEN loss; cited from earlier work"}, "[2]": {"system": "pERK", "test": "IHC for pERK expression in tumour biopsies", "assay_type": "in vivo, human", "details": "with enzalutamide, including two of the responders"}, "[3]": {"system": "pSer9 GSK3β", "test": "Pharmacodynamics: phosphorylated Ser9 GSK3β in platelet-rich plasma", "assay_type": "in vivo, human", "details": "400 mg alone (cycle 0)", "method_in_brief": "(§1)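 mCRPC patients took a single capivasertib dose on cycle 0 day 1, followed by PK and PD sampling. Combination with enzalutamide 160 mg daily began at C1D1, with capivasertib b.i.d. on a 4/7 schedule. Platelet-rich plasma and hair follicles were assayed for pSer9 and total GSK3β and for pThr246 and total PRAS40. Statistics used one-way ANOVA with […] and Dunnett's tests, with P<0.05 as significant.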"}, "[4]": {"system": "pThr246 PRAS40", "test": "Pharmacodynamics: phosphorylated Thr246 PRAS40 in hair follicles", "assay_type": "in vivo, human", "method_in_brief": "as §1"}, "[5]": {"system": "patients with metastatic castration-resistant prostate cancer", "test": "Phase I dose escalation", "assay_type": "in vivo, human", "method_in_brief": "(§2)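 Open-label, single-centre 3+3 escalation in mCRPC. Capivasertib was given b.i.d. 4/7, starting at 320 mg with predefined escalation and de-escalation. A 7-day cycle 0 (single dose on D1) preceded 28-day cycles of capivasertib plus enzalutamide 160 mg daily. MTD/RP2D was the highest level with ≥6 patients and <1/3 with DLT. AEs were graded by CTCAE v4.0 from first dose to 30 days post-discontinuation. All treated patients were included.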"}, "[6]": {"system": "patients with metastatic castration-resistant prostate cancer", "test": "Treatment-related adverse events", "assay_type": "in vivo, human", "details": "Total N=15, with enzalutamide", "method_in_brief": "as §2"}, "[7]": {"system": "patients", "details": "4 days on and 3 days off every week (4/7); cited from earlier work"}, "[8]": {"test": "Plasma pharmacokinetics of capivasertib", "assay_type": "in vivo, human", "method_in_brief": "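Venous blood was sampled serially up to 48 h post-dose on C0D1 (capivasertib alone) and on C2D1, C2D4 and C2D11 (with enzalutamide). Cmax, Tmax and AUC8h were derived. Geometric means of dose-normalised Cmax and AUC8h were compared between cycle 2 and cycle 0.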"}}, "data": [{"smiles": "CC(C)NC[C@@H](C(=O)N1CCN(c2ncnc3c2[C@H](C)C[C@H]3O)CC1)c1ccc(Cl)cc1", "note": "[ipatasertib]", "values": [{"measurement": "rPFS, abiraterone with vs without ipatasertib", "setting": "[1]", "value": "improved rPFS"}]}, {"smiles": "NC1(C(=O)N[C@@H](CCO)c2ccc(Cl)cc2)CCN(c2nc[nH]c3nccc2-3)CC1", "note": "[capivasertib]", "values": [{"measurement": "pERK expression by IHC, post-treatment vs baseline", "setting": "[2]", "value": "increased after treatment in three patients"}, {"measurement": "mean decrease in pGSK3β compared with baseline", "setting": "[3]; 2 h after dose", "value": 56, "unit": "%"}, {"measurement": "mean decrease in pGSK3β compared with baseline", "setting": "[3]; 4 h after dose", "value": 44, "unit": "%"}, {"measurement": "mean decrease in pGSK3β compared with baseline", "setting": "[3]; 8 h after dose", "value": 22, "unit": "%"}, {"measurement": "mean percentage reduction in PRAS40", "setting": "[4]; 320 mg with enzalutamide", "value": "−34", "unit": "%"}, {"measurement": "mean percentage reduction in PRAS40", "setting": "[4]; 320 mg without enzalutamide", "value": 38, "unit": "%"}, {"measurement": "mean percentage reduction in PRAS40", "setting": "[4]; 400 mg with enzalutamide", "value": 22, "unit": "%"}, {"measurement": "mean percentage reduction in PRAS40", "setting": "[4]; 400 mg without enzalutamide", "value": 23, "unit": "%"}, {"measurement": "mean percentage reduction in PRAS40", "setting": "[4]; 480 mg with enzalutamide", "value": 40, "unit": "%"}, {"measurement": "mean percentage reduction in PRAS40", "setting": "[4]; 480 mg without enzalutamide", "value": 26, "unit": "%"}, {"measurement": "patients experiencing a DLT (maculopapular rash)", "setting": "[5]; 400 mg b.i.d., with enzalutamide", "value": "1/6"}, {"measurement": "RP2D (recommended phase II dose)", "setting": "[5]; 4/7 schedule, with enzalutamide 160 mg daily", "value": 400, "unit": "mg b.i.d."}, {"measurement": "fatal SAEs", "setting": "[5]; all dose levels", "value": "no fatal SAEs"}, {"measurement": "patients with dosing interruption or reduction", "setting": "[5]; beyond cycle 1, six of fourteen patients", "value": 42.9, "unit": "%"}, {"measurement": "dosing interruptions or reductions due to AEs", "setting": "[5]; during the DLT period, five of nine patients", "value": 55.6, "unit": "%"}, {"measurement": "AEs judged to be treatment-related", "setting": "[5]; of 259 AEs, safety population", "value": 42.5, "unit": "%"}, {"measurement": "AEs reported", "setting": "[5]; safety population, all dose levels", "value": 259}, {"measurement": "Hyper-glycaemia, Grade 3/4", "setting": "[6]", "value": 26.7, "unit": "%"}, {"measurement": "single-agent recommended phase II dose (RP2D)", "setting": "[7]", "value": 480, "unit": "mg b.i.d."}, {"measurement": "patients in whom enzalutamide decreased both Cmax and AUC", "setting": "[8]; compared with capivasertib monotherapy", "value": "11 out of 13"}, {"measurement": "approximate mean decrease of Cmax and AUC", "setting": "[8]; cycle 2 (with enzalutamide) compared with cycle 0 (monotherapy)", "value": "~40", "unit": "%"}]}]}
